Data as given in ChEMBL document CHEMBL3351977, “Chemotherapy of leishmaniasis part XIII: design and synthesis of novel heteroretinoid-bisbenzylidine ketone hybrids as antileishmanial agents” (Bioorg Med Chem Lett, 2015).

Key:
[1] = test system: Leishmania donovani; assay: Antileishmanial activity against amastigote stage of Leishmania donovani MHOM/IN/80/Dd8 infected in mouse J774.1 cells after 72 hrs by luciferase reporter gene assay; type: functional, organism-based
Summary of the method: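 Intracellular L. donovani amastigotes growing inside macrophages were exposed to a concentration series. IC50 was obtained by nonlinear regression of the concentration-response curve with a four-parameter Hill equation. Values are mean ± S.D. of three independent experiments. Reference drugs were sodium stibogluconate and miltefosine.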

[2] = test system: Vero; assay: (§1) Selectivity index, ratio of CC50 for African green monkey Vero cells to IC50 for amastigote stage of Leishmania donovani MHOM/IN/80/Dd8; type: functional
Summary of the method: (§2)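 SI was calculated as CC50 on Vero cells (MTT viability) divided by IC50 on L. donovani intramacrophagic amastigotes. IC50 came from four-parameter Hill regression and CC50 from a Huber–Koella template. Both are means of three independent experiments.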

[3] = as §1; type: functional; summary of the method: as §2
[4] = (§3) Cytotoxicity against African green monkey Vero cells assessed as cell viability after 72 hrs by MTT assay; type: cell-based; settings: chlorocebus sabaeus, Vero cells
Summary of the method: (§4)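 Vero cells were used, with viability read by MTT assay and podophyllotoxin as the reference cytotoxic drug. CC50 (50% maximum cytotoxic concentration) was estimated with a preformed template following Huber and Koella. Values are mean ± S.D. of three independent experiments.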

[5] = test system: Vero; assay: as §3; type: cell-based; settings: chlorocebus sabaeus, vero, 72 h; summary of the method: as §4
[6] = test system: Leishmania donovani; assay: Ratio of Miltefosine IC50 to compound IC50 for amastigote stage of Leishmania donovani MHOM/IN/80/Dd8 infected in mouse J774.1 cells; type: functional
[7] = test system: Leishmania donovani; assay: Ratio of Sodium stibogluconate IC50 to compound IC50 for amastigote stage of Leishmania donovani MHOM/IN/80/Dd8 infected in mouse J774.1 cells; type: functional
[8] = Leishmania donovani, MHOM/IN/80/Dd8, J774.1, 72 h

Row | Molecule | IC50 [1, 8] [µM] | Ratio CC50/IC50 [3] | CC50 at 72 h [4] [µM] | further results
1 | COc1ccc(/C=C2\CN(C(=O)c3cc(/C=C/C4C(C)=CCCC4(C)C)on3)C/C(=C\c3ccc(OC)cc3)C2=O)cc1 (stereo unspecified) | > 40 |  |  | 
2 | COc1ccccc1/C=C1\CN(C(=O)c2cc(/C=C/C3C(C)=CCCC3(C)C)on2)C/C(=C\c2ccccc2OC)C1=O (stereo unspecified) | > 20 |  |  | 
3 | SODIUM ANTIMONY GLUCONATE [listing 1 of 2 here] |  |  |  | Ratio CC50/IC50 [2]: > 7.53
4 | CC1=CCCC(C)(C)C1/C=C/c1cc(C(=O)N2C/C(=C\c3ccc(OCc4ccccc4)cc3)C(=O)/C(=C/c3ccc(OCc4ccccc4)cc3)C2)no1 (stereo unspecified) | > 40 |  |  | 
5 | CCOc1cc(/C=C2\CN(C(=O)c3cc(/C=C/C4C(C)=CCCC4(C)C)on3)C/C(=C\c3ccc(O)c(OCC)c3)C2=O)ccc1O (stereo unspecified) | 6.1 | 4.53 | 27.7 | 
6 | CC1=CCCC(C)(C)C1/C=C/c1cc(C(=O)N2C/C(=C\c3ccc(Cl)cc3)C(=O)/C(=C/c3ccc(Cl)cc3)C2)no1 (stereo unspecified) | > 40 |  |  | 
7 | CCCCCCCCCCCCCCCCOP(=O)([O-])OCC[N+](C)(C)C [MILTEFOSINE] | 8.1 | 6.52 |  | 
8 | SODIUM ANTIMONY GLUCONATE [listing 2 of 2 here] |  |  |  | IC50 ([1]; j774.1): 53.1 µM; CC50 [5]: > 400 µM
9 | COc1cc(/C=C2\CN(C(=O)c3cc(/C=C/C4C(C)=CCCC4(C)C)on3)C/C(=C\c3ccc(OCc4ccccc4)c(OC)c3)C2=O)ccc1OCc1ccccc1 (stereo unspecified) | 5.02 | >79.68 | > 400 | Ratio IC50 [6]: 1.6; Ratio IC50 [7]: 10
10 | COc1cc(/C=C2\CN(C(=O)c3cc(/C=C/C4C(C)=CCCC4(C)C)on3)C/C(=C\c3ccc(O)c(OC)c3)C2=O)ccc1O (stereo unspecified) | 1.83 | 12.81 | 23.4 | 
11 | COc1cc(/C=C2\CN(C(=O)c3cc(/C=C/C4C(C)=CCCC4(C)C)on3)C/C(=C\c3cc(OC)c(OC)c(OC)c3)C2=O)cc(OC)c1OC (stereo unspecified) | 4.7 | 5.38 | 25.3 | 
12 | COc1ccc(/C=C2\CN(C(=O)c3cc(/C=C/C4C(C)=CCCC4(C)C)on3)C/C(=C\c3ccc(OC)c(OC)c3)C2=O)cc1OC (stereo unspecified) | 3.75 | 12.2 | 45.8 | 
